Results taken from ChEMBL document CHEMBL1122651, “5-Aryl-3-azabicyclo[3.2.0]heptan-6-one ketals, compounds with morphine-like analgesic activity” (J Med Chem, 1984).
pIC50: −log10 of the molar value.

What was measured:
Rattus norvegicus [1] = organism: Rattus norvegicus; assay: Ability to displace [3H]naloxone binding from homogenates of rat brain minus cerebellum at the concentration of 0.78 uM
In short: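 Competition binding of [3H]naloxone to rat brain homogenate with cerebellum removed. Pert–Snyder procedure as modified by Ong et al. Percent inhibition of stereospecific binding read at a single drug concentration of 0.78 μM.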

Rattus norvegicus [2] = organism: Rattus norvegicus; details: Brain, at 25 µM
Rattus norvegicus [3] = assay: Analgesic activity of intraperitoneally administered compound was determined by the inflamed rat-paw reversal of abnormal (three-legged) gait; 4/4 Active; format: functional; details: ip
In short: (§1)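 Rats with an inflamed paw and abnormal three-legged gait, dosed with compound or vehicle. Reversal of the abnormal gait is scored. A reduction of abnormal gait of at least 50% counts as a positive analgesic response. ED50 and 95% confidence limits by Finney's linear arc sine transformation.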

Rattus norvegicus [4] = organism: Rattus norvegicus; assay: Concentration of drug required to inhibit the stereospecific binding of [3H]-naloxone (5 nM) to homogenates of rat brain minus cerebellum in the absence of 100 mM NaCl; format: functional, organism-based
Rattus norvegicus [5] = assay: Analgesic activity of subcutaneously administered compound was determined by the inflamed rat-paw reversal of abnormal (three-legged) gait; 0.06-2.0; details: sc
Rattus norvegicus [6] = organism: Rattus norvegicus; assay: (§2) Concentration of drug required to inhibit the stereospecific binding of [3H]naloxone (5 nM) to homogenates of rat brain minus cerebellum in the presence of 100 mM NaCl
Rattus norvegicus [7] = organism: Rattus norvegicus; assay: animal or person; details: po
Rattus norvegicus [8] = organism: Rattus norvegicus; details: Brain, at 0.78 µM
Rattus norvegicus [9] = organism: Rattus norvegicus; assay: as §2; format: functional
In short: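 Displacement of [3H]naloxone (5 nM) from stereospecific sites in rat brain homogenate (minus cerebellum), run with 100 mM NaCl added. Eight displacing ligand concentrations, each analysis in triplicate. Value is the drug concentration giving 50% inhibition of binding.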

Rattus norvegicus [10] = assay: Analgesic activity of intraperitoneally administered compound was determined by the inflamed rat-paw reversal of abnormal (three-legged) gait; R (reject) highest dose tested inactive; format: functional; details: ip; in short: as §1
Rattus norvegicus [11] = assay: Analgesic activity of perorally administered compound was determined by the inflamed rat-paw reversal of abnormal (three-legged) gait; format: functional; details: po; in short: as §1
Rattus norvegicus [12] = assay: Analgesic activity of intraperitoneally administered compound was determined by the inflamed rat-paw reversal of abnormal (three-legged) gait; format: functional; details: ip; in short: as §1
Rattus norvegicus [13] = assay: Analgesic activity of intraperitoneally administered compound was determined by the inflamed rat-paw reversal of abnormal (three-legged) gait; 8/10 Active; format: functional; details: ip; in short: as §1

SMILES | inhibition (Rattus norvegicus [2]) [%] | pIC50 (Rattus norvegicus [4]) | pIC50 (Rattus norvegicus [9]) | also measured
COC1(OC)CC2CN(C)CC21c1ccccc1 (stereo not drawn) | 62 |  |  | inhibition (Rattus norvegicus [1]): 13%; ED50 (Rattus norvegicus [3]): < 25 mg/kg
CN1CC[C@]23c4c5ccc(O)c4O[C@H]2[C@@H](O)C=C[C@H]3[C@H]1C5.CN1CC[C@]23c4c5ccc(O)c4O[C@H]2[C@@H](O)C=C[C@H]3[C@H]1C5.O=S(=O)(O)O | 100 | 7.13 |  | ED50 (Rattus norvegicus [5]): 0.4 mg/kg; pIC50 (Rattus norvegicus [6]): 6.42; ED50 (Rattus norvegicus [7]): 35 mg/kg; inhibition (Rattus norvegicus [8]): 97%
C=CCN1CC[C@]23CCCC[C@H]2[C@H]1Cc1ccc(O)cc13 [LEVALLORPHAN] |  | 8.05 | 7.47 | 
COc1cccc(C23CN(C)CC2CC3=O)c1 (stereo not drawn) | 22 |  |  | ED50 (Rattus norvegicus [10]): 25 mg/kg; inhibition (Rattus norvegicus [8]): 12%
COc1cccc(C23CN(C)CC2CC3(OC)OC)c1 (stereo not drawn) | 61 | 5.00 | 4.20 | ED50 (Rattus norvegicus [11]): 4 mg/kg; inhibition (Rattus norvegicus [1]): 7%
C=CCN1CC[C@]23c4c5ccc(O)c4O[C@H]2C(=O)CC[C@@]3(O)[C@H]1C5 [NALOXONE] |  | 7.34 | 7.38 | 
COC1(OC)CC2CN(C)CC21c1cccc(O)c1 (stereo not drawn) | 99 | 7.21 | 6.24 | ED50 (Rattus norvegicus [12]): ~3 mg/kg; inhibition (Rattus norvegicus [8]): 85%
COC1(OC)CC2CN(C)CC21c1ccc(C)cc1 (stereo not drawn) | 62 |  |  | ED50 (Rattus norvegicus [10]): 25 mg/kg; inhibition (Rattus norvegicus [1]): 11%
COc1ccc2c3c1O[C@H]1[C@@H](O)C=C[C@H]4[C@@H](C2)N(C)CC[C@@]341 [CODEINE] |  | 5.59 | 4.66 | 
COc1cccc(C23CNCC2CC3(OC)OC)c1 (stereo not drawn) |  |  |  | ED50 (Rattus norvegicus [12]): > 25 mg/kg
COc1cccc(C23CN(C)CC2CC32OCC(C)(C)CO2)c1.O=C(O)/C=C/C(=O)O (stereo not drawn) |  |  |  | ED50 (Rattus norvegicus [13]): < 25 mg/kg
